# Compound activity deposited in PubChem by Johns Hopkins Ion Channel Center.
# Only some compounds are listed: those with a hit (about 3.7% of all), similar ones and a draw of the others.
# KCNQ1 act = potentiates or activates the human KCNQ1 potassium channel; P51787; CHO-K1 KCNQ1, thallium flux FluxOR fluorescence; stronger effect = higher value; B-score at 10 µM; hit rate 0.35% among 310,000; AID 2648;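 active = fluorescence ratio B-score, a plate-corrected score, at least three library SD, with initial intensity B-score within 5 SD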
#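 System: CHO-K1 cells stably expressing KCNQ1 / Medium: assay buffer for compound exposure, DMSO matched across wells / Reagent: thallium- and potassium-containing depolarizing buffer / Compound: one concentration, matched DMSO / Incubation: 20 min compound pretreatment at room temperature / Measured by: kinetic FluxOR fluorescence, 10 s baseline plus 110 s post-stimulus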
# KCNK9 inh = inhibitors of human KCNK9 two-pore domain potassium channel; Q9NPC2; HEK293 KCNK9, FluxOR thallium flux fluorescence; stronger effect = lower value; B-score at 10 µM; hit rate 1.2% among 310,000;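 active = ratio B-score over 3 SD below the library mean, with starting fluorescence within 5 SD of its mean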;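 also: negative B-score means less thallium flux so channel inhibition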
# hERG rescue = hERG (human) protection from proarrhythmic block; Q12809; CHO-hERG, FluxOR thallium flux, dofetilide IC70 present; activation (rescue from dofetilide block), less the hit threshold, % at 10 µM; hit rate 0.51% among 310,000;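 active = activation above the mean of controls blocked by dofetilide plus 5 SD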;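 also: thallium influx through hERG after potassium depolarization seen as dye fluorescence rise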
# Target sequence (Q12809 whole entry, looked up): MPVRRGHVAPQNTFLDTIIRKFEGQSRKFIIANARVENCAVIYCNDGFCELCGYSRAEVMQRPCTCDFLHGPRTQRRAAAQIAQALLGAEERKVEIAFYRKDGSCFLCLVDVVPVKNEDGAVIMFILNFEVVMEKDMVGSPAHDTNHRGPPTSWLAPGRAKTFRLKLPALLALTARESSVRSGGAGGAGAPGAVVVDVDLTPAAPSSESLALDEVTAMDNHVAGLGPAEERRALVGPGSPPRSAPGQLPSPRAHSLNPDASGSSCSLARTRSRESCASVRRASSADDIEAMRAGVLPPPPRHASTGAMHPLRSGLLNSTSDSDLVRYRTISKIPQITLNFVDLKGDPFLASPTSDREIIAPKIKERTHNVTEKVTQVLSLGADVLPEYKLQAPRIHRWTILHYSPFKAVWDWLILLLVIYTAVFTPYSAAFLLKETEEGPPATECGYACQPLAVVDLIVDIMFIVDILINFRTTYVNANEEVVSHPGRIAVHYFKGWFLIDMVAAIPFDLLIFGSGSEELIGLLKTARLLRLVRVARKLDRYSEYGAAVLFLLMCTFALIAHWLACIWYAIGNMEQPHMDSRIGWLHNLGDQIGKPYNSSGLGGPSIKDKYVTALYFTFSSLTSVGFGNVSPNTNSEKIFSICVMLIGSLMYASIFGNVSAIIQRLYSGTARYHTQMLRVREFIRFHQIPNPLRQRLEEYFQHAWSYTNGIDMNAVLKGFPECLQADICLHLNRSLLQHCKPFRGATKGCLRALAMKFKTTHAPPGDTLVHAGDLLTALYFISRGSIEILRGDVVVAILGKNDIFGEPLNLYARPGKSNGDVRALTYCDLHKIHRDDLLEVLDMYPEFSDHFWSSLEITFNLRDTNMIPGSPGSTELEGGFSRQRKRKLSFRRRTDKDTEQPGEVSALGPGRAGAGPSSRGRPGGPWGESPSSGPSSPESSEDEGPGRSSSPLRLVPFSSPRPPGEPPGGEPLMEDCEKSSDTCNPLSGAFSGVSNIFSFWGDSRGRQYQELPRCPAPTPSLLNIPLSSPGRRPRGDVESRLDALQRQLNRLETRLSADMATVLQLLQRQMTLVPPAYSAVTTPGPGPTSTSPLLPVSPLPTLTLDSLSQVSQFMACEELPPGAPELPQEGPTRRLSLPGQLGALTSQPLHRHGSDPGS
# Kir21 inh = blocks the mouse Kir2.1 inward-rectifier potassium channel; P35561; AID 1672; hit rate 0.85% among 310,000; B-score at 10 µM; HEK293-Kir2.1, FluxOR thallium flux fluorescence; stronger effect = lower value;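 active = fluorescence ratio B-score at or below minus 3 SD of library scores, with starting-brightness B-score within 2 SD, cut at about -4.2 in these data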;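 also: channel flux triggered by added potassium and thallium sulfate stimulus; B-score of peak minus minimum fluorescence over baseline after thallium stimulus; more negative B-score means stronger Kir2.1 block with less thallium influx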
# KCNK3 inh = human KCNK3 channel inhibition, primary screen; B-score at 10 µM; hit rate 0.84% among 340,000; AID 602410; O14649; CHO-KCNK3 thallium flux, FluxOR fluorescence; stronger effect = lower value;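 active = B-score under library mean minus 4 SD, starting fluorescence ratio at most library mean plus 5 SD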;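 also: more negative B-score means stronger inhibition of thallium flux through KCNK3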
# KCNQ1 block = human KCNQ1 channel inhibition; B-score at 10 µM; CHO-K1 KCNQ1, FluxOR thallium flux fluorescence; stronger effect = higher value; P51787; hit rate 1.3% among 310,000;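 active = compounds whose thallium flux B-score, printed positive for inhibition, exceeds three library SD while starting fluorescence stays within three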;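 also: channel opened by potassium depolarization with thallium stimulus after 20 min compound exposure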
# KCNK9 inh conf = human KCNK9 inhibitor confirmation; inhibition, % at 10 µM; hit rate 43% among 4,900; AID 492992; HEK293 KCNK9 cells, FluxOR thallium flux fluorescence; shares compounds with KCNK9 inh;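 active = thallium signal inhibited by more than 5 SD of the compound-free buffer control wells, on both duplicate plates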;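 also: 0% = assay buffer control wells without compound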
# Kir21 sel = mouse Kir2.1 off-target activity of KCNK9 modulators. hit rate 4% among 4,900. inhibition, % at 10 µM. shares compounds with KCNK9 inh. Kir2.1 cells, FluxOR thallium flux fluorescence;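 active = thallium signal drop more than 5 SD beyond the mean of the no-compound control wells, seen in both duplicate plates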;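 also: signal is fluorescence rise after thallium addition divided by baseline fluorescence; plate controls were assay buffer only for no effect and full block by chlorpromazine control for full effect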
# KCNK9 uninduced = second counter-screen for KCNK9 modulators: effect in non-induced cells | shares compounds with KCNK9 inh | non-induced KCNK9-HEK293, FluxOR thallium flux | inhibition, % at 10 µM | hit rate 40% among 4,900 | AID 492997;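 active = thallium signal drop beyond 5 SD of the untreated control mean, on both duplicate plates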;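 also: plate controls were buffer only IC0 wells for no effect and SID17386958 at its maximal inhibitory level for full effect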
# * marks the source's active call; other numbers are inactive results; i = inactive; / = not tested or not shown.
SMILES,KCNQ1 act,KCNK9 inh,hERG rescue,Kir21 inh,KCNK3 inh,KCNQ1 block,KCNK9 inh conf,Kir21 sel,KCNK9 uninduced
CCCc1nc2ccccc2c(=O)n1/N=C/c1ccccc1O,i,-8.4*,-16,-0.12,i,6*,60%*,i,30%*
CNC(=O)CSCc1cnn(-c2ccccc2)c1-n1cccc1,i,i,-5,-0.6,i,i,/,/,/
Cc1[nH]c2ccc(F)cc2c1CCN(Cc1ccncc1)C(=S)Nc1cccc(F)c1,i,-8.1*,-11,-0.46,i,7*,36%*,i,27%*
COc1ccc(C(=O)Nc2ccccc2N2CCCC2)cc1,i,i,-6,0.5,i,i,/,/,/
Cc1cc(C)c(C#N)c(SCC(=O)c2cc(C)n(CCc3ccccc3)c2C)n1,i,-8.2*,-10,-0.42,i,i,32%*,i,34%*
c1cc2c(cc1Nc1nc(-c3ccc4c(c3)OCO4)cs1)OCCO2,i,i,-13,0.1,i,i,/,/,/
Cc1ccc(C(=O)CSC2=C(C#N)C(c3ccco3)C3=C(CC(C)(C)CC3=O)N2)cc1 (stereo unspecified),i,-8.4*,-8,-0.04,-10*,i,46%*,i,33%*
Cn1c(-c2ccc([N+](=O)[O-])cc2)nc2ccccc21,i,i,-6,1.6,i,i,/,/,/
O=C(Nc1nccs1)c1cn(-c2ccccc2)nc1-c1ccccc1,i,i,-3,1.7,i,i,/,/,/
CCN(CC)C(=O)CSc1nc(-c2cccs2)cc(-c2cccs2)c1C#N,i,-9.8*,-21,-0.26,i,i,62%*,i,68%*
COc1ccc(C(=O)N(Cc2ccccc2)c2cccc(C)c2)cc1,i,i,-11,-1.5,i,i,/,/,/
O=C(N/N=C/c1cccs1)c1cccc(NC(=O)c2ccccc2Cl)c1,i,-9.4*,-19,0.35,i,i,i,i,i
COc1ccc(N=C2SC(CC(=O)Nc3ccccc3)C(=O)N2Cc2ccccn2)cc1 (stereo unspecified),i,i,-9,0.31,i,i,/,/,/
O=C1C(Cc2ccccc2)Nc2ncnc(N3CCCCC3)c2N1Cc1ccc(Cl)cc1 (stereo unspecified),i,-17*,-8,-1.2,i,i,76%*,i,34%*
S=C(NCc1ccncc1)Nc1cc(Cl)cc(Cl)c1,i,i,-14,0.24,i,i,/,/,/
O=c1c2ccccc2nc(N2CCN(c3ccccc3)CC2)n1Cc1ccccc1,i,-13*,-9,-1.2,i,i,62%*,i,40%*
CCNC(=S)N/N=C/c1ccc(F)cc1,i,i,-12,1.6,/,i,/,/,/
Cc1ccsc1C(=O)OCC(=O)N(C)C1CCCCC1,/,/,/,/,i,/,/,/,/
CC(=O)C(Cc1ccccc1)NC(=O)COC(=O)CCN1C(=O)C2CC=CCC2C1=O (stereo unspecified),i,i,-11,0.15,i,i,/,/,/
O=C(Cc1coc2cc3c(cc12)CCC3)OCc1cc(=O)n2c(n1)sc1ccccc12,i,i,-16,1.5,i,i,i,i,i
COc1ccc(C)cc1-n1nnnc1SCC(=O)NC1CCCC1,/,/,/,/,i,/,/,/,/
COc1ccc(C(=O)N2CCN(c3nc(C4CC4)nc4sc(C)c(C)c34)CC2)cc1,i,i,-11,0.74,i,i,/,/,/
Cc1ccc(S(=O)(=O)NCC(=O)NCC(=O)N2CCC(C)CC2)cc1,i,i,-7,-0.2,i,i,/,/,/
COc1cc(OC)nc(Oc2ccccc2C(=O)Oc2ccccc2Cl)n1,i,-11*,1,-3.6,i,i,42%*,i,28%*
COc1ccc(NC(=O)CC2CCCC2)cc1S(=O)(=O)N1CCCCC1,i,i,-6,-0.59,i,i,/,/,/
SMILES,KCNQ1 act,KCNK9 inh,hERG rescue,Kir21 inh,KCNK3 inh,KCNQ1 block,KCNK9 inh conf,Kir21 sel,KCNK9 uninduced
Fc1ccc(/C=C/c2nnc(-c3cccs3)o2)cc1,i,-8.7*,-3,-0.03,i,i,33%*,i,i
COc1ccc(NC(=S)N(CCc2c(C)[nH]c3ccc(C)cc23)Cc2cccs2)cc1,i,-9.6*,-16,2.2,i,i,i,i,29%*
O=C(NC(=S)NCCO)c1sc2ccccc2c1Cl,i,i,-7,0,i,i,/,/,/
COc1ccc(/C=C2/C(=O)N(c3ccccc3)N=C2C)cc1,i,i,0,2.4,i,i,/,/,/
Cc1cc(C)c(S(=O)(=O)NCC2CCC(C(=O)NCc3ccccn3)CC2)c(C)c1 (stereo unspecified),i,i,-16,-1.6,i,i,/,/,/
CCCCCCc1cc2cc(C(=O)Nc3ccccc3OC)c(=O)oc2cc1O,i,i,-4,2.1,i,i,/,/,/
COc1ccc(OCc2nnc(SCC(=O)Nc3ccccc3Cl)o2)cc1,i,i,-4,0.84,i,i,/,/,/
Cc1cc(C(=O)COC(=O)c2ccc3c(c2)OCO3)c(C)n1Cc1cccs1,i,i,-5,0.91,i,i,i,i,i
Cc1ccc(/C=N/N2CCN(Cc3cccc4ccccc34)CC2)o1,i,i,-9,-0.78,i,i,i,i,i
C=CCc1ccc(OCCOc2cccc3ccc(C)nc23)c(OC)c1,i,i,-9,-0.1,i,i,i,i,i
CCC1=NN2C(=N)/C(=C\c3cccn3-c3cccc(Cl)c3)C(=O)N=C2S1,i,i,-5,-0.87,i,i,i,i,i
N#CCC(=O)N/N=C/c1ccc(N2N=C(c3ccccc3)CC2c2ccccc2)cc1 (stereo unspecified),i,i,-1,0.06,i,i,/,/,/
CC(C)OCCCn1c(=NC(=O)c2cccs2)c(C#N)cc2c(=O)n3ccccc3nc21,i,-8.5*,-11,0.15,i,i,26%*,i,33%*
COc1cc(/C=C2\SC(=S)N(CCC(=O)Nc3ccccn3)C2=O)cc(OC)c1OC,i,-8.3*,-12,0.01,i,i,i,i,i
